Here are results for four compounds from ChEMBL document CHEMBL4145598, “Discovery and Development of 8-Substituted Cycloberberine Derivatives as Novel Antibacterial Agents against MRSA” (ACS Med Chem Lett, 2018).

Common to all, as to assay type: functional
Test [1] concerns Staphylococcus aureus. The experiment in a line: Antimicrobial activity against methicillin-resistant Staphylococcus aureus isolate 12-3 after 18 hrs by agar dilution assay. The following applies: isolate 12-3, 18 h. In a few lines: (§1)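 Drug-resistant S. aureus (MRSA/VISA) panel. It includes ATCC reference strains and clinical isolates from patients in Chinese hospitals. MIC was determined by standard methods and reported in μg/mL, with levofloxacin as the reference drug.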
(In agar dilution the substance is mixed into plates at graded concentrations.)

The subject of test [2] is Staphylococcus epidermidis. The experiment in a line: Antimicrobial activity against methicillin-sensitive Staphylococcus epidermidis ATCC 12228 after 18 hrs by agar dilution assay. The following applies: ATCC 12228, 18 h.
Test [3] relates to Staphylococcus aureus. The experiment in a line: Antimicrobial activity against vancomycin-intermediate Staphylococcus aureus ATCC 700699 after 18 hrs by agar dilution assay. The following applies: ATCC 700699, 18 h. Put shortly: (§2)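 MICs in μg/mL against drug-resistant S. aureus (MRSA/VISA) by standard methods, with levofloxacin as the reference drug. ATCC strains were used.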

Test [4] deals with Staphylococcus aureus. The experiment in a line: Antimicrobial activity against methicillin-sensitive Staphylococcus aureus isolate 13-20 after 18 hrs by agar dilution assay. The following applies: isolate 13-20, 18 h.
The test system of test [5] is Staphylococcus aureus. The experiment in a line: Antimicrobial activity against methicillin-resistant Staphylococcus aureus isolate 12-13 after 18 hrs by agar dilution assay. The following applies: isolate 12-13, 18 h. In a few lines: as §1
In test [6] the test system is Staphylococcus saprophyticus. The experiment in a line: Antimicrobial activity against Staphylococcus saprophyticus ATCC 15305 after 18 hrs by agar dilution assay. The following applies: ATCC 15305, 18 h.
Test [7] has as its system Staphylococcus aureus. The experiment in a line: Antimicrobial activity against methicillin-resistant Staphylococcus aureus ATCC-BAA-1708 after 18 hrs by agar dilution assay. The following applies: ATCC-BAA-1708, 18 h. Put shortly:
as §1

Test [8] relates to Staphylococcus aureus. The experiment in a line: Antimicrobial activity against methicillin-resistant Staphylococcus aureus isolate 12-16 after 18 hrs by agar dilution assay. The following applies: isolate 12-16, 18 h. In a few lines: as §1
The test system of test [9] is Staphylococcus aureus. The experiment in a line: Antimicrobial activity against methicillin-resistant Staphylococcus aureus isolate 13-18 after 18 hrs by agar dilution assay. The following applies: isolate 13-18, 18 h. Put shortly:
as §1

For test [10], the system named is Staphylococcus aureus. The experiment in a line: Antimicrobial activity against methicillin-sensitive Staphylococcus aureus ATCC 29213 after 18 hrs by agar dilution assay. The following applies: ATCC 29213, 18 h.
Test [11] relates to Staphylococcus aureus. The experiment in a line: Antimicrobial activity against methicillin-sensitive Staphylococcus aureus isolate 15 after 18 hrs by agar dilution assay. The following applies: isolate 15, 18 h.
Test [12] relates to Staphylococcus aureus. The experiment in a line: Antimicrobial activity against methicillin-resistant Staphylococcus aureus isolate 13-23 after 18 hrs by agar dilution assay. The following applies: isolate 13-23, 18 h. Put shortly: as §1
The subject of test [13] is Staphylococcus aureus. The experiment in a line: Antimicrobial activity against methicillin-resistant Staphylococcus aureus isolate 12-8 after 18 hrs by agar dilution assay. The following applies: isolate 12-8, 18 h. Put shortly: as §1
Test [14] relates to Staphylococcus aureus. The experiment in a line: Antimicrobial activity against methicillin-sensitive Staphylococcus aureus isolate 13-21 after 18 hrs by agar dilution assay. The following applies: isolate 13-21, 18 h.
The subject of test [15] is Staphylococcus aureus. The experiment in a line: Antimicrobial activity against vancomycin-intermediate Staphylococcus aureus ATCC 700698 after 18 hrs by agar dilution assay. The following applies: ATCC 700698, 18 h. In a few lines:
as §2

For test [16], the system named is Staphylococcus aureus. The experiment in a line: Antimicrobial activity against methicillin-resistant Staphylococcus aureus ATCC 33591 after 18 hrs by agar dilution assay. The following applies: ATCC 33591, 18 h. Put shortly:
as §1

The test system of test [17] is Staphylococcus epidermidis. The experiment in a line: Antimicrobial activity against methicillin-sensitive Staphylococcus epidermidis isolate 13-1 after 18 hrs by agar dilution assay. The following applies: isolate 13-1, 18 h.
In test [18] the test system is Staphylococcus aureus. The experiment in a line: Antimicrobial activity against methicillin-sensitive Staphylococcus aureus isolate 13-19 after 18 hrs by agar dilution assay. The following applies: isolate 13-19, 18 h.
Another test concerns Staphylococcus hominis. The experiment in a line: Antimicrobial activity against Staphylococcus hominis ATCC 35982 after 18 hrs by agar dilution assay. The following applies: ATCC 35982, 18 h.
In test [19] the test system is Staphylococcus aureus. The experiment in a line: Antimicrobial activity against methicillin-sensitive Staphylococcus aureus isolate 13-17 after 18 hrs by agar dilution assay. The following applies: isolate 13-17, 18 h.

Some results are limits rather than exact numbers.

Turning to `COc1ccc2c(c[n+]3c4c2ccc2c5c(cc(c24)CC3)OCO5)c1NC(=O)c1c(C)noc1C.[Cl-]`, the MIC (against Staphylococcus aureus [1]; in [2]; in the test on Staphylococcus aureus [3]; in the test with Staphylococcus aureus [4]; with Staphylococcus aureus [5]; in [6]) was above 64 µg/mL throughout. Moreover, the minimum inhibitory concentration (MIC) with Staphylococcus aureus [7], in the test on Staphylococcus aureus [8], against Staphylococcus aureus [9], in the test on Staphylococcus aureus [10], against Staphylococcus aureus [11] and with Staphylococcus aureus [12] was above 64 µg/mL in each case. Further, the MIC (with Staphylococcus aureus [13]; in the test on Staphylococcus aureus [14]; with Staphylococcus aureus [15]; in the test with Staphylococcus aureus [16]; in test [17]; in the test with Staphylococcus aureus [18]) was above 64 µg/mL throughout. For the same compound, the MIC against Staphylococcus hominis and against Staphylococcus aureus [19] was above 64 µg/mL throughout.
As to `COc1cccc(C(=O)COc2c(OC)ccc3c2c[n+]2c4c3ccc3c5c(cc(c34)CC2)OCO5)c1.[Br-]`, the minimum inhibitory concentration (MIC) (as a rule, the smallest concentration in the dilution series that meets the test's criterion for growth inhibition) was 16 µg/mL in the test on Staphylococcus aureus [1]; 16 µg/mL in test [2]; above 64 µg/mL against Staphylococcus aureus [3]; 8 µg/mL with Staphylococcus aureus [4]; 8 µg/mL against Staphylococcus aureus [5]; 8 µg/mL in test [6]. The minimum inhibitory concentration (MIC) was determined as 64 µg/mL against Staphylococcus aureus [7]; 8 µg/mL with Staphylococcus aureus [8]; 4 µg/mL in the test on Staphylococcus aureus [9]; 16 µg/mL in the test with Staphylococcus aureus [10]; 32 µg/mL in the test on Staphylococcus aureus [11]; 16 µg/mL in the test with Staphylococcus aureus [12]. The minimum inhibitory concentration (MIC) with Staphylococcus aureus [13] was 16 µg/mL; against Staphylococcus aureus [14], 16 µg/mL; against Staphylococcus aureus [15], above 64 µg/mL; against Staphylococcus aureus [16], 4 µg/mL; in test [17] it was 8 µg/mL; against Staphylococcus aureus [18], 4 µg/mL. The MIC in the test on Staphylococcus hominis turned out to be 64 µg/mL; with Staphylococcus aureus [19] it was 4 µg/mL.
Turning to `COc1ccc2c(c[n+]3c4c2ccc2c5c(cc(c24)CC3)OCO5)c1N.[Cl-]`, the minimum inhibitory concentration (MIC) came to 8 µg/mL against Staphylococcus aureus [1]; 8 µg/mL in [2]; 4 µg/mL in the test on Staphylococcus aureus [3]; 4 µg/mL against Staphylococcus aureus [4]; 4 µg/mL in the test on Staphylococcus aureus [5]; 8 µg/mL in [6]. Also, the minimum inhibitory concentration (MIC) is 4 µg/mL against Staphylococcus aureus [7]; 4 µg/mL against Staphylococcus aureus [8]; 8 µg/mL in the test with Staphylococcus aureus [9]; 4 µg/mL in the test with Staphylococcus aureus [10]; 4 µg/mL against Staphylococcus aureus [11]; 8 µg/mL in the test with Staphylococcus aureus [12]. Further, the MIC against Staphylococcus aureus [13] is 4 µg/mL; in the test with Staphylococcus aureus [14], 8 µg/mL; with Staphylococcus aureus [15] it was 64 µg/mL; in the test on Staphylococcus aureus [16], 4 µg/mL; in test [17], 8 µg/mL; against Staphylococcus aureus [18], 8 µg/mL. For the same compound, the figures for the MIC against Staphylococcus hominis and in the test on Staphylococcus aureus [19] were 8 µg/mL and 4 µg/mL, respectively.
Turning to `COc1ccc(C(=O)COc2c(OC)ccc3c2c[n+]2c4c3ccc3c5c(cc(c34)CC2)OCO5)cc1C(F)(F)F.[Br-]`, the MIC in the test on Staphylococcus aureus [1] was 4 µg/mL; in test [2] it was 4 µg/mL; against Staphylococcus aureus [3] it was above 64 µg/mL; in the test on Staphylococcus aureus [4], 4 µg/mL; against Staphylococcus aureus [5], 4 µg/mL; in test [6], 4 µg/mL. Further, the minimal inhibitory concentration (MIC) in the test on Staphylococcus aureus [7] stood at 16 µg/mL; in the test with Staphylococcus aureus [8], 8 µg/mL; against Staphylococcus aureus [9], 8 µg/mL; in the test on Staphylococcus aureus [10], 4 µg/mL; against Staphylococcus aureus [11] it was 4 µg/mL; with Staphylococcus aureus [12], 4 µg/mL. In addition, the minimum inhibitory concentration (MIC) in the test on Staphylococcus aureus [13] is 8 µg/mL; with Staphylococcus aureus [14] it was 8 µg/mL; with Staphylococcus aureus [15], above 64 µg/mL; against Staphylococcus aureus [16], 4 µg/mL; in test [17], 8 µg/mL; against Staphylococcus aureus [18], 4 µg/mL. The MIC with Staphylococcus hominis and in the test with Staphylococcus aureus [19] was 4 µg/mL in each case.
